MEKK3 PB1 HTS = raises or lowers MEK5 binding to the human MEKK3 PB1 domain; actives 1.4% (n = 290,000); AID 1529; binding response (% of control), % at 10 µM; bead-based flow cytometry, Alexa488-MEK5 binding to MEKK3; actives lie on both sides; 0 = blocked by unlabeled MEK5, 100 = vehicle;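 active means binding response more than 3 SD above or below the average of its plate-row segment, actives on both sides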;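 further: Alexa488 bead fluorescence after subtracting the streptavidin-only scavenger bead signal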
Target sequence (Q99759 whole entry, looked up, the tested form may be a part): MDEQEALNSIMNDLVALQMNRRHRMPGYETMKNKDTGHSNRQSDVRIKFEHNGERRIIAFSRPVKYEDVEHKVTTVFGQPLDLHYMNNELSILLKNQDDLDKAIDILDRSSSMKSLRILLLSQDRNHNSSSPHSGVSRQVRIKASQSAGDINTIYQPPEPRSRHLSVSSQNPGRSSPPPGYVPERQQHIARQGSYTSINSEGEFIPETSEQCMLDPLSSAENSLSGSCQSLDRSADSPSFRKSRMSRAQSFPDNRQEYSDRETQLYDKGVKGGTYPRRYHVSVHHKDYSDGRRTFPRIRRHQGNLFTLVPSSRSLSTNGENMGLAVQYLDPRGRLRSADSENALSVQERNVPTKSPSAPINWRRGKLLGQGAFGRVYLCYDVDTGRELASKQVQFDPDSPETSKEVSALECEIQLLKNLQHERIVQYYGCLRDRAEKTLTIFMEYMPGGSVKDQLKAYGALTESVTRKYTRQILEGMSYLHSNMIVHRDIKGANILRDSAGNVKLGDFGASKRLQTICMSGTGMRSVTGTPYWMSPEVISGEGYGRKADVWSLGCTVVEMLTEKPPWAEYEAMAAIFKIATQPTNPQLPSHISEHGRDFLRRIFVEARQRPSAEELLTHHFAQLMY
MEKK2 mut-MEK5 = signal of MEK5 binding to mutant human MEKK2 PB1 domain; bead flow cytometry, Alexa488-MEK5 binding to MEKK2 mutant; percent response, % at 10 µM; actives 0.35% (n = 290,000); AID 1530; in the data active means percent response above about 24%, passing the limit was not always enough
MEKK2wt PB1 HTS = raises or lowers MEK5 binding to wildtype human MEKK2 PB1 domain | Q9Y2U5 | bead flow cytometry, Alexa488-MEK5 binding to MEKK2 WT; actives lie on both sides | binding response (% of control), % at 10 µM | actives 1.1% (n = 290,000) | AID 1531; in the data active means binding response below about 67% or above about 130%
DNA FID counter = displaces DNA intercalator in HCV helicase counter-screen | inhibition, % at 7.9 µM | AID 1845 | DNA fluorescent intercalator displacement, fluorescence | actives 0.17% (n = 290,000); in the data active means inhibition above about 37%;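 further: higher means more ethidium bromide displaced from hairpin DNA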
NS3 helicase inh = blocks Hepatitis C virus NS3 helicase unwinding; inhibition, % at 10.9 µM; NS3 helicase DNA unwinding, Cy5 molecular beacon fluorescence; actives 0.56% (n = 290,000);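 active means inhibition above the mean of all tested compounds plus 3 SD, set per campaign, cut at about 35% in these data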
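System: NS3 helicase fragment of HCV / Schedule: 1 h at 25 °C / Control set: DMSO alone as 0% and 110 µM thioflavine S as 100% / Reagent: Cy5/quencher beacon DNA duplex and ATP to start / Technique: Cy5 fluorescence / Replication: singlicate / Evaluation: % inhibition of end-to-start signal ratio versus controls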
T cruzi repl = T. cruzi replication inhibition; inhibition, % (no concentration beside the values); T. cruzi beta-gal in NIH3T3, luminescence, 90 h; actives 1.4% (n = 300,000); AID 1885;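 active means mean inhibition across valid replicates above about 55%, limit read from the data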;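 further: signal also drops with host cell toxicity which is not excluded here; higher percent means less beta-gal luminescence so fewer parasites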
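System – NIH/3T3 host cells with β-galactosidase reporter T. cruzi · Doses – single 50 nL compound addition per well in DMSO · Reagent – 5000 T. cruzi trypomastigotes/well · Medium – Low-serum DMEM with 2% FBS · Timing – ≥90 h infection period, 3 h prior cell attachment · Evaluation – parasite load inhibition, % · Technique – GalScreen luminescence, 60 min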
A number is an active result; 0 = inactive; - = no result shown; ! = a repeat was not active. Hits are enriched below; roughly 4.1% of the tested compounds scored in any of these assays.

SMILES | MEKK3 PB1 HTS | MEKK2 mut-MEK5 | MEKK2wt PB1 HTS | DNA FID counter | NS3 helicase inh | T cruzi repl
Cc1cc(C)c(C)c(C(=O)CSc2nnc(-c3ccc4[nH]c(C)c(C)c4c3)o2)c1C | 0 | 0 | 0 | 0 | 0 | 55
COc1ccc(CCc2nnc(NS(C)(=O)=O)s2)cc1 | 0 | 0 | 0 | 0 | 0 | 0
CCOC(=O)/C(N=Nc1c(C)n(C)n(-c2ccccc2)c1=O)=C(/O)c1ccccc1 | 0 | 0 | 0 | 0 | 0 | 0
COc1ccc2c(c1)C(C)=CC(C)(C)N2S(=O)(=O)c1ccc(NC(C)=O)cc1 | 0 | 0 | 0 | 0 | 0 | 0
CCCCC(=O)NC(c1ccc(Cl)cc1)c1ccc2cccnc2c1O (configuration not stated) | 0 | 0 | 0 | 0 | 0 | 71
CCCCCCCCCc1nc2sc3c(c2c(=O)n1NC(=O)c1ccc([N+](=O)[O-])cc1)CC(C)(C)OC3 | 0 | 0 | 0 | 0 | 0 | 0
O=C(O)c1ccccc1NC(c1ccccc1)c1ccc(Cl)cc1 (configuration not stated) | 0 | 0 | 0 | 0 | 0 | 0
CCCN(CCC)c1nc(-c2ccccn2)nc2ccccc12 | 0 | 0 | 0 | 0 | 0 | 58.3
COc1ccc(C(c2nnnn2C2CCCCC2)N2CCN(c3ccc(OC)cc3)CC2)cc1 (configuration not stated) | 0 | 0 | 0 | 0 | 0 | 0
CCCC(=O)NC(c1ccc2c(c1)OCO2)c1cc(Cl)c2cccnc2c1O (configuration not stated) | 0 | 0 | 0 | 0 | 0 | 56
CN1CCN(C(=O)CCc2ccc(S(=O)(=O)NC3CCCCC3)cc2)CC1 | 0 | 0 | 0 | 0 | 0 | 59
CC1CC(C)CN(CCCNC(=O)C2CCN(c3nnc(-n4cccc4)s3)CC2)C1 (configuration not stated) | 0 | 0 | 155 | 0 | 0 | 0
NC(=S)N/N=C/c1ccccc1OCc1cccc(Cl)c1 | 0 | 0 | 0 | 0 | 0 | 62
c1cc(N2CCCC2)ccc1C(c1nnnn1C1CCCCC1)N1CCOCC1 (configuration not stated) | 0 | 0 | -5.0 | 0 | 0 | 0
Cc1cc(C)c2c(CN3CCCCC3C)cc(=O)oc2c1 (configuration not stated) | 0 | 0 | 0 | 0 | 0 | 0
CCN(Cc1ccccc1)CC(O)COc1ccccc1 (configuration not stated) | 0 | 0 | 0 | 0 | 0 | 0
CC1(C)CC(NCCN2CCN(C3=CC(=C(C#N)C#N)CC(C)(C)C3)CC2)=CC(=C(C#N)C#N)C1 | 0 | 0 | 0 | 0 | 0 | 86
Cc1cc(C)cc(NC(=O)Nc2ccccc2N2CCCCC2)c1 | 0 | 0 | 0 | 0 | 0 | 0
CCc1ccc(-c2cc3c(=O)n(CC(=O)NCCCN4CCC(Cc5ccccc5)CC4)nc(C)n3n2)cc1 | 0 | 29 | 203 | 0 | 0 | 0
CCC1CSC(Nc2ccc(C(=O)/C=C/c3cccc(C)c3)cc2)=N1 (configuration not stated) | 0 | 0 | 0 | 0 | 0 | 60
Cc1ccc(CNC(=O)CCC2CCCN(Cc3ccc4cccc(F)c4n3)C2)o1 (configuration not stated) | 0 | 0 | 0 | 0 | 0 | 61
O=C(CC1Oc2ccccc2NC1=O)NCc1ccccc1 (configuration not stated) | 0 | 0 | 0 | 0 | 0 | 0
CCOCCCN1CC(=O)N2[C@@H](Cc3c([nH]c4ccccc34)C2(C)C)C1=O | 0 | 0 | 0 | 0 | 0 | 0
Cn1cc(C(=O)N2CCc3ccccc32)cn1 | 0 | 0 | 0 | 0 | 0 | 0
CCCNC(=O)CCCN1C(=O)c2ccccc2Sc2ncccc21 | 0 | 0 | 0 | 0 | 0 | 0
SMILES | MEKK3 PB1 HTS | MEKK2 mut-MEK5 | MEKK2wt PB1 HTS | DNA FID counter | NS3 helicase inh | T cruzi repl
CCOC(=O)C1=C(c2ccccc2)NC(SCC(=O)Nc2cccc(C)c2)=C(C#N)C1c1ccco1 (configuration not stated) | 0 | 0 | 0 | 0 | 0 | 0
c1cc2c3c(cccc3c1)NC1(CCC3(CC1)Nc1cccc4cccc(c14)N3)N2 | 0 | 0 | 0 | 0 | 0 | 59.1
C/C(=N/NC(=O)c1cccc(N2CCCC2=O)c1)c1ccncc1 | 0 | 0 | -5.0 | 0 | 0 | 0
COc1ccccc1NC1CCCCC1NS(=O)(=O)c1ccccc1 (configuration not stated) | 0 | 0 | 0 | 0 | 0 | 0
Cc1cccc(C)c1NC(=O)CN(C)C(=O)c1cccc(NS(=O)(=O)c2ccccc2)c1 | - | - | - | - | - | 0
Cc1ccc(C2CC(=O)C(C=NCCN3CCN(C(=S)Nc4ccccc4)CC3)=C(O)C2)cc1 (configuration not stated) | 0 | 0 | 0 | 0 | 0 | 0
O=c1oc2ccccc2nc1/C=C(O)/C=C/c1ccc(F)cc1 | 0 | 0 | 0 | 40 | 0 | 0

Compound activity as filed in PubChem.
